Measurements published in ChEMBL document CHEMBL1123384, “Studies of the antitumor activity of (2-alkoxyalkyl)- and (2-alkoxyalkenyl)phosphocholines” (J Med Chem, 1986).
Converted amounts (≈) assume the structure as drawn. The source made the active and inactive calls. No cut-off for these calls is given here.

What was measured:
[1] = species on record: Mus musculus; experiment: Compound was evaluated for the induction of cytotoxic macrophages at concentration of 0.01 ug/mL; type: functional
Method in brief: (§1)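 Peptone-elicited peritoneal macrophages were taken from C3Heb/FeJ mice (6–8 weeks) 3 days after ip peptone broth. About 4 × 10^5 cells per well were made adherent (90 min) and washed. Compound (3 mg/mL Me2SO stock, diluted in RPMI-1640 + 20% FCS) was added with 4 × 10^4 P815 mastocytoma cells, about 10:1 macrophage:target, at 37 °C, 5% CO2. After 48 h, nonadherent cells were counted by trypan blue. % cytotoxicity = (A−B)/A × 100, corrected for direct drug toxicity on targets. Mean of three experiments.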

[2] = species on record: Mus musculus; experiment: Compound was evaluated for the induction of cytotoxic macrophages at concentration of 0.1 ug/mL; type: functional; method in brief: as §1
[3] = species on record: Mus musculus; experiment: Compound was evaluated for the induction of cytotoxic macrophages at concentration of 1 ug/mL; type: functional; method in brief: as §1
[4] = system: CCRF-CEM; experiment: In vitro inhibition of CCRF-CEM cell proliferation; type: functional, cell-based; details: Homo sapiens
Method in brief: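 Human leukaemia CCRF-CEM cells were grown in RPMI 1640 with 10% dialysed FBS, 16 mM HEPES and 8 mM MOPS, at 4.8 × 10^4 cells per well, in duplicate with several concentrations. Compounds came from a 4 mg/mL Me2SO (or ethanol) stock. After 72 h of continuous exposure (5% CO2), cells were counted on a Coulter counter. IC50 was read from dose–response curves against untreated controls.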

[5] = system: X5563; experiment: Compound was tested in vivo for inhibition of tumor growth of X5,563 myeloma at dose of 17 mg/kg; Number of toxic deaths over total number of mice per group (T/C), 1/10; type: functional; details: Mus musculus
[6] = system: X5563; experiment: Compound was tested in vivo for inhibition of tumor growth of X5,563 myeloma at dose of 25 mg/kg; Number of toxic deaths over total number of mice per group (T/C), 0/10; type: functional; details: Mus musculus
[7] = system: X5563; experiment: Compound was tested in vivo for inhibition of tumor growth of X5,563 myeloma at dose of 35 mg/kg; Number of toxic deaths over total number of mice per group (T/C), 2/9; type: functional; details: Mus musculus
[8] = system: X5563; experiment: Compound was tested in vivo for inhibition of tumor growth of X5,563 myeloma at dose of 50 mg/kg; Number of toxic deaths over total number of mice per group (T/C), 1/10; type: functional; details: Mus musculus
[9] = system: X5563; experiment: Compound was tested in vivo for inhibition of tumor growth of X5,563 myeloma at dose of 70 mg/kg; Number of toxic deaths over total number of mice per group (T/C), 9/10; type: functional; details: Mus musculus
[10] = system: X5563; experiment: Compound was tested in vivo for inhibition of tumor growth of X5,563 myeloma at dose of 17 mg/kg; Number of toxic deaths over total number of mice per group (T/C), 0/10; type: functional; details: Mus musculus
[11] = system: X5563; experiment: Compound was tested in vivo for inhibition of tumor growth of X5,563 myeloma at dose of 25 mg/kg; Number of toxic deaths over total number of mice per group (T/C), 2/10; type: functional; details: Mus musculus
[12] = Compound was tested in vivo for inhibition of tumor growth of X5,563 myeloma at dose of 35 mg/kg; Number of toxic deaths over total number of mice per group (T/C), 3/10; type: functional; details: Mus musculus, X5563
[13] = system: X5563; experiment: Compound was tested in vivo for inhibition of tumor growth of X5,563 myeloma at dose of 50 mg/kg; Number of toxic deaths over total number of mice per group (T/C), 9/10; type: functional; details: Mus musculus
[14] = system: 6C3HED; experiment: Compound was evaluated for the antitumor activity against 6C3HED lymphosarcoma for ip administration and daily x 8 schedule; Number of toxic deaths over total number of mice per group (T/C), 0/10 at dose of 35 mg/kg; type: functional; details: Mus musculus, route intraperitoneal
[15] = system: AC755; experiment: Compound was evaluated for the antitumor activity against AC755 breast carcinoma for ip administration and daily x 10 schedule; Number of toxic deaths over total number of mice per group (T/C), 1/7 at dose of 25 mg/kg; type: functional; details: Mus musculus, route intraperitoneal
[16] = system: B16; experiment: Compound was evaluated for the antitumor activity against B-16 melanoma; Inactive; type: functional, cell-based; details: Mus musculus
[17] = system: C6; experiment: Compound was evaluated for the antitumor activity against C-6 colon for ip administration and daily x 10; 5-day delay schedule; Number of toxic deaths over total number of mice per group (T/C), 1/10 at dose of 17 mg/kg; type: functional; details: Mus musculus, 120 h, route intraperitoneal
[18] = system: C3H; experiment: Compound was evaluated for the antitumor activity against C3H mammary carcinoma for ip administration and daily x 10 schedule; Number of toxic deaths over total number of mice per group (T/C), 1/10 at dose of 25 mg/kg; type: functional; details: Mus musculus, route intraperitoneal
[19] = system: M-5; experiment: Compound was evaluated for the antitumor activity against M-5 ovarian carcinoma for ip administration and daily x 10; % day delay schedule.; type: functional, Mus musculus
[20] = system: P388; experiment: Compound was evaluated for the antitumor activity against P-388 leukemia; Inactive; type: functional, cell-based; details: Mus musculus
Method in brief: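 P-388 leukaemia: DBA/2 mice were inoculated ip with 1 × 10^6 cells. Compounds were suspended in 2.5% Emulphor in 0.9% saline and given as indicated. Mean life span of treated groups was compared with controls.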

[21] = system: X5563; experiment: Compound was tested in vivo for inhibition of tumor growth of X5,563 myeloma at dose of 25 mg/kg; Number of toxic deaths over total number of mice per group (T/C), 1/10; type: functional; details: Mus musculus
[22] = system: X5563; experiment: Compound was tested in vivo for inhibition of tumor growth of X5,563 myeloma at dose of 35 mg/kg; Number of toxic deaths over total number of mice per group (T/C), 4/10; type: functional; details: Mus musculus
[23] = Compound was evaluated for the antitumor activity against X5563 plasma cell myeloma for po administration and daily x 10 schedule; Number of toxic deaths over total number of mice per group (T/C), 0/10 at dose of 50 mg/kg; type: functional; details: Mus musculus
[24] = Compound was evaluated for the antitumor activity against X5563 plasma cell myeloma for ip administration and days x10; Number of toxic deaths over total number of mice per group (T/C), 0/10 at dose of 25 mg/kg; type: functional; details: Mus musculus, route intraperitoneal
[25] = Compound was evaluated for the antitumor activity against X5563 plasma cell myeloma for iv administration and days 4,8,12; Number of toxic deaths over total number of mice per group (T/C), 1/10 at dose of 50 mg/kg; type: functional; details: Mus musculus
[26] = system: C-6 colon (Mus musculus); experiment: Compound was evaluated for the antitumor activity against C-6 colon for ip administration and days 4,8,12; Number of toxic deaths over total number of mice per group (T/C), 1/10 at dose of 50 mg/kg
[27] = system: X5563; experiment: Compound was tested in vivo for inhibition of tumor growth of X5,563 myeloma at dose of 17 mg/kg; Number of toxic deaths over total number of mice per group (T/C), 3/10; type: functional; details: Mus musculus
[28] = system: X5563; experiment: Compound was tested in vivo for inhibition of tumor growth of X5,563 myeloma at dose of 70 mg/kg; Number of toxic deaths over total number of mice per group (T/C), 2/10; type: functional; details: Mus musculus
[29] = system: X5563; experiment: Compound was tested in vivo for inhibition of tumor growth of X5,563 myeloma at dose of 25 mg/kg; Number of toxic deaths over total number of mice per group (T/C), 0/9; type: functional; details: Mus musculus
[30] = system: X5563; experiment: Compound was tested in vivo for inhibition of tumor growth of X5,563 myeloma at dose of 35 mg/kg; Number of toxic deaths over total number of mice per group (T/C), 0/9; type: functional; details: Mus musculus
[31] = system: X5563; experiment: Compound was tested in vivo for inhibition of tumor growth of X5,563 myeloma at dose of 5 mg/kg; Number of toxic deaths over total number of mice per group (T/C), 4/10; type: functional; details: Mus musculus

CCCCCCCCCCCCCCCCCCCCCCCC(COP(=O)([O-])OCC[N+](C)(C)C)OCC (centres undefined)
Macrophage cytotoxicity [1]: 0% | Macrophage cytotoxicity [2]: 2% | Macrophage cytotoxicity [3]: 0%

CCCCCCCCCCC(COP(=O)([O-])OCC[N+](C)(C)C)OCC (centres undefined)
IC50 [4]: 55 µg/mL (≈ 139 µM) | Macrophage cytotoxicity [1]: 1% | Macrophage cytotoxicity [2]: 2% | Macrophage cytotoxicity [3]: 32% | inhibition in vivo at 17 mg/kg [5]: 41% | inhibition in vivo at 25 mg/kg [6]: 39% | inhibition in vivo at 35 mg/kg [7]: 45%

CCCCCCCC/C=C\CCCCCCCC(COP(=O)([O-])OCC[N+](C)(C)C)OCC (centres undefined)
IC50 [4]: 1.6 µg/mL (≈ 3.25 µM) | inhibition in vivo at 50 mg/kg [8]: 47% | inhibition in vivo at 70 mg/kg [9]: 67%

CCCCCCCCCCCCCCCCCC[C@H](COP(=O)([O-])OCC[N+](C)(C)C)OC(C)=O
IC50 [4]: 0.9 µg/mL (≈ 1.73 µM) | Macrophage cytotoxicity [1]: 0% | Macrophage cytotoxicity [2]: 0% | Macrophage cytotoxicity [3]: 23% | inhibition in vivo at 17 mg/kg [10]: 57% | inhibition in vivo at 25 mg/kg [11]: 39% | inhibition in vivo at 35 mg/kg [12]: 68% | inhibition in vivo at 50 mg/kg [13]: 100%

CCCCCCCCCCCCCCCCCCC(COP(=O)([O-])OCC[N+](C)(C)C)OCC (centres undefined)
inhibition in vivo at 35 mg/kg [14]: 85% | inhibition in vivo at 25 mg/kg [15]: 42% | inhibition [16]: inactive | inhibition in vivo at 17 mg/kg [17]: 56% | IC50 [4]: 0.8 µg/mL (≈ 1.58 µM) | inhibition in vivo at 25 mg/kg [18]: 37% | Inhibition [19]: 22% | Macrophage cytotoxicity [1]: 1% | Macrophage cytotoxicity [2]: 37% | Macrophage cytotoxicity [3]: 29% | inhibition [20]: inactive | inhibition in vivo at 17 mg/kg [10]: 65% | inhibition in vivo at 25 mg/kg [21]: 80% | inhibition in vivo at 35 mg/kg [22]: 95% | inhibition in vivo at 50 mg/kg [23]: 56% | inhibition in vivo at 25 mg/kg [24]: 77% | inhibition in vivo at 50 mg/kg [25]: 43% | inhibition in vivo at 50 mg/kg [26]: 31%

CCCCCCCCCCCCCCC(COP(=O)([O-])OCC[N+](C)(C)C)OCC (centres undefined)
IC50 [4]: 5.4 µg/mL (≈ 12 µM) | inhibition in vivo at 17 mg/kg [27]: 7% | inhibition in vivo at 25 mg/kg [11]: 17% | inhibition in vivo at 35 mg/kg [22]: 80%

CCCCC/C=C\C/C=C\CCCCCCCC(COP(=O)([O-])OCC[N+](C)(C)C)OCC (centres undefined)
IC50 [4]: 6 µg/mL (≈ 12.3 µM) | inhibition in vivo at 70 mg/kg [28]: 31%

CCCCCCCCCCCCCCCCCCC(COP(=O)([O-])OCC[N+](C)(C)C)OC (centres undefined)
IC50 [4]: 1.5 µg/mL (≈ 3.04 µM)

CCCCCCCCCCCCCCCCCC[C@@H](O)COP(=O)([O-])OCC[N+](C)(C)C
IC50 [4]: > 20 µg/mL

CCCCCCC(COP(=O)([O-])OCC[N+](C)(C)C)OCC (centres undefined)
IC50 [4]: > 200 µg/mL | Macrophage cytotoxicity [1]: 0% | Macrophage cytotoxicity [2]: 0% | Macrophage cytotoxicity [3]: 0% | inhibition in vivo at 17 mg/kg [10]: 17% | inhibition in vivo at 25 mg/kg [29]: 16% | inhibition in vivo at 35 mg/kg [30]: 17%

CCCCCCCCCCCCCCCCOC[C@H](COP(=O)([O-])OCC[N+](C)(C)C)OCC
IC50 [4]: 2.9 µg/mL (≈ 5.69 µM) | Macrophage cytotoxicity [1]: 4% | Macrophage cytotoxicity [2]: 5% | Macrophage cytotoxicity [3]: 31% | inhibition in vivo at 5 mg/kg [31]: 18%
